# Screening results deposited in PubChem by several laboratories.
# DAX1 inh-1: DAX1 (NR0B1) inhibition, primary screen; inhibition, % at 6.8 µM; HEK293T StAR-luciferase reporter, SF-1/DAX-1 repression relief; 370,000 compounds, 1.1% hits; AID 652010;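 active means inhibition above the mean over all tested compounds plus 3 SD, cut at about 3.6% in these data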;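 further: 0% = DAX-1 cells with DMSO and 100% = cells lacking DAX-1 with DMSO; higher inhibition means more luminescence from relief of DAX-1 repression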
# NR2E3 ag-1: NR2E3 (human) agonism; GST-NR2E3/biotin-RetCOR TR-FRET, 1536-well; inhibition of corepressor binding, % at 4.78 µM; 320,000 compounds, 0.12% hits; AID 2300;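 active means percent inhibition above the cutoff of mean plus 3 SD of all tested compounds, set per screening campaign, cut at about 20% in these data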;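 further: 0% = DMSO wells and 100% = biotin wells as full block of FRET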
# Target sequence (Q9Y5X4 whole entry, looked up): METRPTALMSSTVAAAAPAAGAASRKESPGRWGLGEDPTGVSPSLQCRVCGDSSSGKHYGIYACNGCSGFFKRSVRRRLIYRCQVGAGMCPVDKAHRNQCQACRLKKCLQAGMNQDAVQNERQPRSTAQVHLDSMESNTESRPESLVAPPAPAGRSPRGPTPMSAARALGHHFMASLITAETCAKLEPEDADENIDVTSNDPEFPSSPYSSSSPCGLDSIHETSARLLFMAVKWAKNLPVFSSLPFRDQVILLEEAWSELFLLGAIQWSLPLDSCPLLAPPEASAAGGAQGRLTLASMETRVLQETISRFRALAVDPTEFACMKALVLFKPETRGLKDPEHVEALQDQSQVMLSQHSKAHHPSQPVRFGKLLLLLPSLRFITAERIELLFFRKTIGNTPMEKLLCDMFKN
#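 Material: NR2E3–RetCOR corepressor complex / Incubation: Compound–protein incubation for 5 h at 4 °C / Dosing: compound at 4.8 µM, single dose / Detection: time-resolved FRET / Benchmarks: high control biotin, low control 0.6% DMSO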
# GASC-1 inh: blocks human GASC-1 demethylase activity | AID 2099 | inhibition, % at 2.35 µM | 330,000 compounds, 0.069% hits | GST-JMJD2C(1-420) H3K9me3 demethylation, DELFIA europium;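 active means more than half of a compound's replicate wells show inhibition beyond 50%, single wells judged on their own value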;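 further: signal counts dimethyl H3K9 product captured on neutravidin plate; 0% = median of DMSO wells and 100% = 0.3 times that DMSO median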
# NR2E3 ag-2: human photoreceptor-specific nuclear receptor agonism. CHO-S Gal4-NCOR/VP16-NR2E3 two-hybrid, luciferase. 360,000 compounds, 0.35% hits. AID 602229. Q9Y5X4. inhibition of corepressor binding, % at 3.98 µM;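 active means inhibition above the mean of all tested compounds plus 3 SD, cut at about 70% in these data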;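 further: 0% = DMSO with NR2E3 transfected cells and 100% = cells lacking NR2E3 construct; higher means lower luciferase signal from less NR2E3 corepressor binding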
# DAX1 inh-2: inhibits human nuclear receptor DAX1 | HEK293 Gal4-DAX1 luciferase reporter, luminescence | 340,000 compounds, 0.99% hits | P51843 | inhibition, % at 6.75 µM;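 active means inhibition above the mean over all tested compounds plus 3 SD, cut at about 4.2% in these data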;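 further: 0% = DAX1-transfected cells with DMSO and 100% = empty-vector control cells with DMSO; inhibition shows as a rise in luminescence from relieved DAX1 repression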
# SMARCA2 activ: SMARCA2 function activation, primary screen. MG213 cells, MMTV-luciferase reporter, dexamethasone, overnight. 370,000 compounds, 1% hits. activation, % at 9.1 µM; in the data active means activation above about 7.8%;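 further: 0% = vehicle wells and 100% = reference activator wells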
# Active calls of the source: *; x = no result given. A selection: hits, their analogues and other compounds. The true share with any hit is near 3.2%.
SMILES,DAX1 inh-1,NR2E3 ag-1,GASC-1 inh,NR2E3 ag-2,DAX1 inh-2,SMARCA2 activ
COC(=O)[C@@]12CCCCC3=C1N(CCC3)C(=O)[C@H]2CC(=O)N1CCSCC1,-1.1,x,x,x,x,-2.0
C/C(C=NNC(=O)c1cc(-c2ccc(Cl)cc2)n[nH]1)=C\c1ccccc1,-1.9,x,x,x,x,1.9
Cc1ccc(OCC(=O)Nc2ccc(C)c(F)c2)c([N+](=O)[O-])n1,3.7*,x,x,-32.0,1.9,5.1
Cc1cnc(NC(=O)CC2OC(=O)c3ccccc32)s1 (stereo not drawn),1.7,x,x,-18.8,0.6,-3.5
Cc1ccccc1Nc1nc(N)nc(COC(=O)c2cccn2C)n1,2.7,4.0,12.7,-101.7,5.5*,7.1
CCOc1ncccc1C(=O)N1CCN(c2ccc(C(F)(F)F)cn2)CC1,-2.4,-1.5,-2.1,-21.3,-1.0,-4.7
O=C(/C=C/Nc1ccccc1O)c1ccco1,-0.3,1.0,4.5,-46.0,2.8,3.8
Cn1c(CNc2ccc(Cl)cc2)nc2ccccc21,4.3*,2.9,-1.1,-117.0,2.0,5.7
Cc1ccc(-c2csc(NC(=O)c3ccco3)n2)cc1C,0.1,-1.8,1.0,-163.1,4.3*,2.5
CCOC(=O)[C@]12CCCC=C1N(CCCOC)C(=O)[C@@H]2CC(=O)NCc1ccc(OC)c(OC)c1,-1.3,x,x,x,x,-2.4
Cc1[nH]n(-c2ccccc2)c(=O)c1C(C[N+](=O)[O-])c1ccc(Br)cc1 (stereo not drawn),-0.8,-1.6,-17.6,-36.4,-0.4,0.7
CN(CC#Cc1ccccc1)C(N)=NC(=O)/C=C/c1ccccc1,-0.4,x,x,x,x,0.7
Cc1cc(-c2nnc(CCC(=O)N3CCN(Cc4cccc(F)c4)CC3)o2)c(C)o1,0.5,1.6,4.8,-22.5,6.3*,0.2
CC(C)c1[nH]nc2c1C(c1ccc(F)cc1)NC2=O (stereo not drawn),0.9,x,x,x,x,1.5
Cc1nn(-c2ccccc2)c2sc(C(=O)NC3CCCCCC3)cc12,0.1,x,x,x,x,-3.5
CCc1noc(C)c1C(=O)Nc1nc2ccc(F)cc2s1,3.9*,1.1,7.4,-99.5,0.8,3.5
C[C@H](Cc1ccccc1)Nc1ncnc2c1ncn2[C@@H]1O[C@H](CO)[C@@H](O)[C@H]1O,3.8*,2.7,x,-27.6,0.0,3.0
C[C@H]1COc2c3ccccc3nn21,1.7,x,x,x,x,1.2
COP(=O)(CC(=O)C(Cc1ccccc1)NC(=O)OC(C)(C)C)OC (stereo not drawn),0.0,x,x,x,x,-2.5
Cc1cccn2c(=O)c(C(=O)NC3CCCCC3C)c(O)nc12 (stereo not drawn),4.0*,0.6,3.2,-47.4,1.5,-1.0
COc1ccc(CNc2oc(-c3cccc4ccccc34)nc2P(=O)(OC)OC)cc1,-0.6,0.0,-0.3,-7.3,0.1,-0.3
O=C(NCCCn1ccnc1)c1cc2cc([N+](=O)[O-])ccc2oc1=O,0.4,-2.5,-8.3,-20.9,4.2*,-4.2
O=[N+]([O-])c1ccc(O)c2cccnc12,-0.1,-4.9,-20.3,8.5,0.9,2.2
Cc1cc(C)n2nc(-c3cccc(Br)c3)cc2n1,2.1,-0.6,-1.1,-66.6,4.8*,4.4
O=C(OCc1cccc(F)c1)c1ccc2c(c1)-c1ccccc1C2=O,0.2,6.5,-4.6,-7.0,0.6,-0.4
COc1ccc(CNC(=O)C2CCN(S(=O)(=O)c3c(C)noc3/C=C/N(C)C)CC2)cc1,x,1.4,0.6,11.2,0.8,x
O=c1/c(=C\c2ccc3c(c2)OCO3)sc2n1CCCN=2,3.0,-1.5,-5.3,-123.5,4.6*,2.3
CCOC(=O)N1CCN(C(=O)C[C@H]2C[C@@]3(C(=O)OC)C(=C[C@H](C4CCCC4)O[C@@H]3C)N(CCc3ccc(OC)c(OC)c3)C2=O)CC1,-2.2,x,x,x,x,-4.6
COc1ccc(NC(=O)NCCN2C(=O)C3C4C=CC(C4)C3C2=O)cc1 (stereo not drawn),1.8,-3.2,0.7,-31.3,6.0*,0.6
